Assay results published in ChEMBL document CHEMBL1914430, “Synthesis of some new 1,3,5-trisubstituted pyrazolines bearing benzene sulfonamide as anticancer and anti-inflammatory agents” (Bioorg Med Chem Lett, 2011).

Key:
Format in all cases: functional
[1] = test system: Rattus norvegicus; test: Antiinflammatory activity in Wistar rat assessed as inhibition of carrageenan-induced hind paw edema at 20 mg/kg, po administered 30 mins before carrageenan challenge measured after 3 hrs by plethysmometer
Procedure, shortened: (§1)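 Wistar rats of either sex, 150–175 g, fasted 16 h, n = 6 per group. Compound given orally at 20 mg/kg as a suspension in 1% CMC in water (10 mL/kg); controls got vehicle only. After 30 min, 0.1 mL of 1% carrageenan in saline was injected subplantar into the left hind paw. Paw volume was measured by plethysmometer at 0, 3 and 5 h. Inhibition = (1 − Vt/Vc) × 100, reported as mean ± SEM.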

[2] = test system: Rattus norvegicus; test: Antiinflammatory activity in Wistar rat assessed as inhibition of carrageenan-induced hind paw edema at 20 mg/kg, po administered 30 mins before carrageenan challenge measured after 5 hrs by plethysmometer; procedure, shortened: as §1
[3] = test system: CCRF-CEM; test: Anticancer activity against human CCRF-CEM cells after 48 hrs
Procedure, shortened: (§2)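 NCI Drug Evaluation Branch 60-cell-line screen across leukemia, melanoma, lung, colon, CNS, ovarian, renal, prostate and breast panels. The incubation period is 48 h. Parameters are derived from dose–response data: GI50 is the concentration giving 50% decrease in net growth, TGI is total growth inhibition, and LC50 is net 50% loss of initial cells. Values beyond the tested range are reported as greater or less than the maximum or minimum concentration.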

[4] = test system: HL-60(TB); test: Anticancer activity against human HL-60(TB) cells after 48 hrs; settings: HL-60, 48 h
Procedure, shortened: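 NCI 60-cell-line panel protocol: cells exposed to compound for 48 h. Initial one-dose screen at 10⁻⁵ M. GI50 = concentration giving 50% decrease in net cell growth. TGI = concentration giving total growth inhibition. LC50 = concentration giving net 50% loss of initial cells at the end of incubation. A value not reached or exceeded is reported as greater or less than the highest or lowest concentration tested.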

[5] = test system: MOLT-4; test: Anticancer activity against human MOLT4 cells after 48 hrs; settings: MOLT-4, 48 h
Procedure, shortened: (§3)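 NCI 60-line panel protocol with a 48 h incubation. Per line: GI50 = concentration giving 50% decrease in net cell growth; TGI = total growth inhibition; LC50 = net 50% loss of initial cells. When the level was not reached or was exceeded, the value is given as greater or less than the highest or lowest concentration tested.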

[6] = test system: A549; test: Anticancer activity against human A549 cells after 48 hrs; settings: A549, 48 h; procedure, shortened: as §2
[7] = test system: HOP-92; test: Anticancer activity against human HOP92 cells after 48 hrs; settings: HOP-92, 48 h; for CC50: read-out: LC50 (the source's name); procedure, shortened: as §2
[8] = test system: NCI-H226; test: Anticancer activity against human NCI-H226 cells after 48 hrs; settings: NCI-H226, 48 h; for CC50: read-out: LC50 (the source's name); procedure, shortened: as §3
[9] = test system: NCI-H322M; test: Anticancer activity against human NCI-H322M cells after 48 hrs; procedure, shortened: as §3
[10] = test system: HCC 2998; test: Anticancer activity against human HCC2998 cells after 48 hrs; settings: HCC 2998, 48 h; procedure, shortened: as §2
[11] = test system: HCT-116; test: Anticancer activity against human HCT116 cells after 48 hrs; settings: HCT-116, 48 h; for CC50: read-out: LC50 (the source's name); procedure, shortened: as §2
[12] = test system: HT-29; test: Anticancer activity against human HT-29 cells after 48 hrs; settings: HT-29, 48 h; for CC50: read-out: LC50 (the source's name); procedure, shortened: as §2
[13] = test system: KM12; test: Anticancer activity against human KM12 cells after 48 hrs; settings: KM12, 48 h; procedure, shortened: as §2
[14] = test system: SF-295; test: Anticancer activity against human SF295 cells after 48 hrs; settings: SF-295, 48 h; procedure, shortened: as §3
[15] = test system: SF-539; test: Anticancer activity against human SF539 cells after 48 hrs; settings: SF-539, 48 h; procedure, shortened: as §3
[16] = test system: Malme-3M; test: Anticancer activity against human MALME-3M cells after 48 hrs; settings: for CC50: read-out: LC50 (the source's name); procedure, shortened: as §2
[17] = test system: MDA-MB-435; test: Anticancer activity against human MDA-MB-435 cells after 48 hrs; settings: MDA-MB-435, 48 h; for CC50: read-out: LC50 (the source's name); procedure, shortened: as §2
[18] = test system: SK-MEL-2; test: Anticancer activity against human SK-MEL-2 cells after 48 hrs; settings: SK-MEL-2, 48 h; procedure, shortened: as §3
[19] = test system: SK-MEL-28; test: Anticancer activity against human SK-MEL-28 cells after 48 hrs; settings: SK-MEL-28, 48 h; for CC50: read-out: LC50 (the source's name); procedure, shortened: as §3
[20] = test system: OVCAR-3; test: Anticancer activity against human OVCAR3 cells after 48 hrs; settings: OVCAR-3, 48 h; procedure, shortened: as §3
[21] = test system: OVCAR-5; test: Anticancer activity against human OVCAR5 cells after 48 hrs; settings: OVCAR-5, 48 h; procedure, shortened: as §3
[22] = test system: OVCAR-8; test: Anticancer activity against human OVCAR8 cells after 48 hrs; settings: OVCAR-8, 48 h; for CC50: read-out: LC50 (the source's name); procedure, shortened: as §3
[23] = test system: CAKI-1; test: Anticancer activity against human Caki1 cells after 48 hrs; settings: CAKI-1, 48 h; procedure, shortened: as §2
[24] = test system: UO-31; test: Anticancer activity against human UO31 cells after 48 hrs; settings: UO-31, 48 h; for CC50: read-out: LC50 (the source's name)
Procedure, shortened: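 NCI ~60 human tumour cell line panel with a 48 h incubation. GI50 is the concentration giving a 50% fall in net growth, TGI gives total growth inhibition, and LC50 gives a net 50% loss of initial cells. An effect not reached or exceeded is reported as greater or less than the highest or lowest concentration tested.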

[25] = test system: PC-3; test: Anticancer activity against human PC3 cells after 48 hrs; settings: PC-3, 48 h; for CC50: read-out: LC50 (the source's name); procedure, shortened: as §3
[26] = test system: DU-145; test: Anticancer activity against human DU145 cells after 48 hrs; settings: DU-145, 48 h; procedure, shortened: as §2
[27] = test system: MCF7; test: Anticancer activity against human MCF7 cells after 48 hrs; settings: MCF7, 48 h; procedure, shortened: as §2

Cc1cc(O)c(C2=NN(c3ccc(S(N)(=O)=O)cc3)C(/C=C/c3ccccc3)C2)cc1Cl (stereo not drawn)
inhibition in vivo at 20 mg/kg [1]: 78.9%
inhibition in vivo at 20 mg/kg [2]: 71.4%
GI50 [3]: 17.7 µM
LC50 (concentration causing net 50% loss of initial cells) [3]: > 100 µM
TGI [3]: 50 µM
GI50 [4]: 68.3 µM
LC50 [4]: > 100 µM
TGI [4]: 100 µM
GI50 [5]: 17.7 µM
LC50 [5]: > 100 µM
TGI [5]: 73.7 µM
GI50 [6]: 11 µM
LC50 (net 50% loss of initial cells) [6]: 86 µM
TGI [6]: 30.8 µM
GI50 [7]: 2.36 µM
TGI [7]: 8.48 µM
CC50 [7]: 34 µM
GI50 [8]: 5.21 µM
TGI [8]: 19.2 µM
CC50 [8]: 51.8 µM
GI50 [9]: 5.73 µM
LC50 (net 50% loss of initial cells) [9]: > 100 µM
TGI [9]: 27.5 µM
GI50 [10]: 9.89 µM
LC50 (net 50% loss of initial cells) [10]: 92.5 µM
TGI [10]: 30.3 µM
GI50 [11]: 2.4 µM
TGI [11]: 14.6 µM
CC50 [11]: 38.2 µM
GI50 [12]: 3.73 µM
TGI [12]: 14.7 µM
CC50 [12]: 38.3 µM
GI50 [13]: 11.7 µM
LC50 (concentration causing net 50% loss of initial cells) [13]: > 100 µM
TGI [13]: 34.8 µM
GI50 [14]: 2.36 µM
LC50 (concentration giving net 50% loss of initial cells) [14]: 37.3 µM
TGI [14]: 11.9 µM
GI50 [15]: 2.98 µM
LC50 (concentration causing net 50% loss of initial cells) [15]: 37.5 µM
TGI [15]: 14 µM
GI50 [16]: 3.01 µM
TGI [16]: 17.4 µM
CC50 [16]: 51.9 µM
GI50 [17]: 8.87 µM
TGI [17]: 24 µM
CC50 [17]: 59.5 µM
GI50 [18]: 16.8 µM
LC50 [18]: > 100 µM
TGI [18]: 58.2 µM
GI50 [19]: 10.9 µM
TGI [19]: 23.8 µM
CC50 [19]: 52 µM
GI50 [20]: 11.5 µM
LC50 (concentration giving 50% net loss of initial cells) [20]: 70.2 µM
TGI [20]: 28.4 µM
GI50 [21]: 3.18 µM
LC50 [21]: 38.3 µM
TGI [21]: 14.7 µM
GI50 [22]: 3.03 µM
TGI [22]: 20.2 µM
CC50 [22]: 91.7 µM
GI50 [23]: 15.3 µM
LC50 (concentration giving 50% net loss of initial cells) [23]: > 100 µM
TGI [23]: 87.7 µM
GI50 [24]: 15.2 µM
TGI [24]: 34.9 µM
CC50 [24]: 79.9 µM
GI50 [25]: 3.15 µM
TGI [25]: 11.5 µM
CC50 [25]: 34 µM
GI50 [26]: 14.1 µM
LC50 (concentration causing net 50% loss of initial cells) [26]: > 100 µM
TGI [26]: 38.6 µM
GI50 [27]: 3.93 µM
LC50 [27]: 40.1 µM
TGI [27]: 16.1 µM

Cc1cc(O)c(C2=NN(c3ccc(S(N)(=O)=O)cc3)C(c3ccccc3Cl)C2)cc1Cl (stereo not drawn)
inhibition in vivo at 20 mg/kg [1]: 55.3%
inhibition in vivo at 20 mg/kg [2]: 71.4%
GI50 [3]: 4.81 µM
LC50 (concentration causing net 50% loss of initial cells) [3]: > 100 µM
TGI [3]: > 100 µM
GI50 [4]: 3.44 µM
LC50 [4]: > 100 µM
TGI [4]: 100 µM
GI50 [5]: 4.04 µM
LC50 [5]: > 100 µM
TGI [5]: > 100 µM
GI50 [6]: 3.82 µM
LC50 (net 50% loss of initial cells) [6]: > 100 µM
TGI [6]: 19.3 µM
GI50 [7]: 1.94 µM
TGI [7]: 6.32 µM
CC50 [7]: 3.12 µM
GI50 [8]: 3.03 µM
TGI [8]: 9.44 µM
CC50 [8]: > 100 µM
GI50 [9]: 2.19 µM
LC50 (net 50% loss of initial cells) [9]: 22 µM
TGI [9]: 5.06 µM
GI50 [10]: 2.1 µM
LC50 (net 50% loss of initial cells) [10]: 7.3 µM
TGI [10]: 3.91 µM
GI50 [11]: 1.76 µM
TGI [11]: 3.15 µM
CC50 [11]: 5.61 µM
GI50 [12]: 1.92 µM
TGI [12]: 3.63 µM
CC50 [12]: 6.83 µM
GI50 [13]: 1.98 µM
TGI [13]: 3.66 µM
GI50 [14]: 1.59 µM
LC50 (concentration giving net 50% loss of initial cells) [14]: 6.34 µM
TGI [14]: 3.18 µM
GI50 [15]: 1.79 µM
LC50 (concentration causing net 50% loss of initial cells) [15]: 5.9 µM
TGI [15]: 3.25 µM
GI50 [16]: 2.62 µM
TGI [16]: 6.46 µM
CC50 [16]: > 100 µM
GI50 [17]: 1.85 µM
TGI [17]: 3.92 µM
CC50 [17]: 8.32 µM
GI50 [18]: 11.9 µM
LC50 [18]: 81.1 µM
TGI [18]: 31 µM
GI50 [19]: 3.39 µM
TGI [19]: 12.3 µM
CC50 [19]: 52.9 µM
GI50 [20]: 1.89 µM
LC50 (concentration giving 50% net loss of initial cells) [20]: 6.77 µM
TGI [20]: 3.58 µM
GI50 [21]: 1.74 µM
LC50 [21]: 6.23 µM
TGI [21]: 3.3 µM
GI50 [22]: 2.94 µM
TGI [22]: 11.2 µM
CC50 [22]: > 100 µM
GI50 [23]: 1.78 µM
LC50 (concentration giving 50% net loss of initial cells) [23]: 8.95 µM
TGI [23]: 3.99 µM
GI50 [24]: 2.66 µM
TGI [24]: 16.2 µM
CC50 [24]: 48 µM
GI50 [25]: 1.58 µM
TGI [25]: 3.32 µM
CC50 [25]: 6.98 µM
GI50 [26]: 2.01 µM
LC50 (concentration causing net 50% loss of initial cells) [26]: 7.35 µM
TGI [26]: 3.85 µM
GI50 [27]: 1.75 µM
LC50 [27]: 6.35 µM
TGI [27]: 3.33 µM
